Assay results taken from ChEMBL document CHEMBL4373706, “Discovery of Inhibitors of Aurora/PLK Targets as Anticancer Agents” (J Med Chem, 2019).
Calls of active or inactive are those of the source. The rule behind the calls is not given here.

What was measured:
[1] = Cmax in Sprague-Dawley rat at 50 mg/kg, po administered via gastric gavage by LC-MS/MS analysis; format: ADME, organism-based; parameters: dose 50 mg/kg, route oral; conditions: in vivo
[2] = AUC (0 to infinity) in Sprague-Dawley rat at 50 mg/kg, po administered via gastric gavage by LC-MS/MS analysis; format: ADME, organism-based; parameters: dose 50 mg/kg, time infinity, route oral; conditions: in vivo
HCT-116 [3] = assay: Induction of apoptosis in human HCT116 cells measured after 48 hrs by Annexin V-FITC/propidium iodide staining-based flow cytometry; format: functional, cell-based
[4] = target: Cyclin-dependent kinase 6 (Homo sapiens, UniProt Q00534); assay: Binding affinity to wild-type human full-length CDK6 (M1 to A326 residues) expressed in mammalian expression system measured after 1 hr by kinomescan method; conditions: pooled result: one value given for 15 cell lines, strains, targets or settings
Cyclin-dependent kinase 6, sequence (Q00534 whole entry, the tested form may be a part): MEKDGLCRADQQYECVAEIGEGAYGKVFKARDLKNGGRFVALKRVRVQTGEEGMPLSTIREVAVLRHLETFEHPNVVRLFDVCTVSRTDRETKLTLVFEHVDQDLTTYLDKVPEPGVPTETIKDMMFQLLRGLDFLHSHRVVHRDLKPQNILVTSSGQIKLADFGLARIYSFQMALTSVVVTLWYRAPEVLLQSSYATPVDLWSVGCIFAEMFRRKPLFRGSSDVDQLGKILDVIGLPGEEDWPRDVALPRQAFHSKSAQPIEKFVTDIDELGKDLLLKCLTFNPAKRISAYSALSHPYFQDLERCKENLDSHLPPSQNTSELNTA

[5] = Half life in Sprague-Dawley rat at 10 mg/kg, iv administered […] by LC-MS/MS analysis; format: ADME, organism-based; conditions: in vivo
HCT-116 [6] = assay: Cell cycle arrest in human HCT116 cells assessed as accumulation at G2/M phase at 5 uM measured after 24 to 48 hrs by propidium iodide staining-based flow cytometry (reference value: 3.37%); format: functional
[7] = Toxicity in BALB/c mouse xenografted with human HCT116 cells assessed as change in body weight at 1 to 5 mg/kg, iv administered every 3 days for 24 days measured post-last dose; format: organism-based; conditions: in vivo
[8] = AUC (0 to infinity) in Sprague-Dawley rat at 10 mg/kg, iv administered […] by LC-MS/MS analysis; format: ADME, organism-based; parameters: dose 10 mg/kg, route intravenous, time infinity; conditions: in vivo
[9] = Oral bioavailability in Sprague-Dawley rat at 50 mg/kg administered via gastric gavage by LC-MS/MS analysis; format: ADME, organism-based; conditions: in vivo
HCT-116 [10] = assay: Antitumor activity against human HCT116 cells xenografted in BALB/c mouse assessed as survival rate at 1 mg/kg, iv administered every 3 days for 60 days relative to control; format: functional; conditions: HCT-116, iv
HCT-116 [11] = assay: Antiproliferative activity against human HCT116 cells measured after 48 hrs by MTT assay; format: functional, cell-based; conditions: HCT-116, 48 h
How it was run: (§1)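 Cells were exposed to a range of compound concentrations for 48 h. MTT reagent was then added and absorbance read at 490 nm. Viability was normalized to vehicle control set as 100%, from n = 3 independent experiments, and IC50 was taken from the dose–response curves.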

HCT-116 [12] = assay: Antitumor activity against human HCT116 cells xenografted in BALB/c mouse assessed as reduction in tumor size at 10 mg/kg, iv administered every 3 days for 24 days measured at 3 days interval during compound dosing relative to control; format: functional; parameters: scale not given: the % may be the effect or the level left
Homo sapiens = organism: Homo sapiens; assay: Inhibition of AURKA/PLK1 in human HCT116 cells assessed as increase in histone H3 Ser10 phosphorylation measured after 24 to 48 hrs by Western blot analysis; format: cell-based
HCT-116 [13] = assay: Cell cycle arrest in human HCT116 cells assessed as accumulation at G2/M phase at 1 uM measured after 24 to 48 hrs by propidium iodide staining-based flow cytometry (reference value: 3.37%); format: functional
HCT-116 [14] = assay: Cell cycle arrest in human HCT116 cells assessed as increase in accumulation at G2/M phase measured after 24 to 48 hrs by propidium iodide staining-based flow cytometry; format: functional
HCT-116 [15] = assay: Antitumor activity against human HCT116 cells xenografted in BALB/c mouse assessed as mean survival days at 1 mg/kg, iv administered every 3 days for 60 days (reference value: 25 day); format: functional
MCF7 = assay: Antiproliferative activity against human MCF7 cells measured after 48 hrs by MTT assay; format: functional, cell-based; conditions: MCF7, 48 h; how it was run: as §1
[16] = Half life in Sprague-Dawley rat at 50 mg/kg, po administered via gastric gavage by LC-MS/MS analysis; format: ADME, organism-based; conditions: in vivo
Calu-6 = assay: Antiproliferative activity against human Calu6 cells measured after 48 hrs by MTT assay; format: functional, cell-based; conditions: Calu-6, 48 h; how it was run: as §1
HCT-116 [17] = assay: Induction of apoptosis in human HCT116 cells assessed as apoptotic cell population at 10 uM measured after 48 hrs by Annexin V-FITC/propidium iodide staining-based flow cytometry (reference value: 5.9%); format: functional
HCT-116 [18] = assay: Cell cycle arrest in human HCT116 cells assessed as accumulation at G2/M phase at 10 uM measured after 24 to 48 hrs by propidium iodide staining-based flow cytometry (reference value: 3.37%); format: functional
[19] = target: Serine/threonine-protein kinase PLK3 (Homo sapiens, UniProt Q9H4B4); assay: Binding affinity to wild-type human partial length PLK3 (A42 to L334 residues) expressed in mammalian expression system measured after 1 hr by kinomescan method
Serine/threonine-protein kinase PLK3, sequence (Q9H4B4 whole entry, the tested form may be a part): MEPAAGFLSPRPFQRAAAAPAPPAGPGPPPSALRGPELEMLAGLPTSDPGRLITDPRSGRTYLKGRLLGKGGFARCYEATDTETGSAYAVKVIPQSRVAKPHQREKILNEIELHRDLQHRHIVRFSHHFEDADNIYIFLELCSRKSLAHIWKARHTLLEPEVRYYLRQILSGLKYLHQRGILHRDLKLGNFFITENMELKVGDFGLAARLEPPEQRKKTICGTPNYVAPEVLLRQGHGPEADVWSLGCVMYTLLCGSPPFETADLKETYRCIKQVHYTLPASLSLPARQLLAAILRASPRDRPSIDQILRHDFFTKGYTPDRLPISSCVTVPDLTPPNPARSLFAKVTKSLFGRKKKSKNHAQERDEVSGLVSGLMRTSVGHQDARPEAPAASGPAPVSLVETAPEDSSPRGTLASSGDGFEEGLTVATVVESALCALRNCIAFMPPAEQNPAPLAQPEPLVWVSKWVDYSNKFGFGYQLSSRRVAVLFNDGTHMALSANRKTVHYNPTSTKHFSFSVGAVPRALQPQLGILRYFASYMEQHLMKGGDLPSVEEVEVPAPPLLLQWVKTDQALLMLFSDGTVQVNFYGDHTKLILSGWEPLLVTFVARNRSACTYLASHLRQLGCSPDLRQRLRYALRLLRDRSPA
How it was run: (§2)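 KINOMEscan competition binding assay. A 321-kinase panel was first screened at 10 μM compound, and binding affinities were then determined for Aurora and PLK family members.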

[20] = target: T1, Mitogen-activated protein kinase 15 (Homo sapiens, UniProt Q8TD08); assay: Binding affinity to wild-type human partial length ERK8 (M1 to P437 residues) expressed in bacterial expression system measured after 1 hr by kinomescan method; conditions: pooled result: one value given for 7 cell lines, strains, targets or settings
T1 sequence (Q8TD08 whole entry): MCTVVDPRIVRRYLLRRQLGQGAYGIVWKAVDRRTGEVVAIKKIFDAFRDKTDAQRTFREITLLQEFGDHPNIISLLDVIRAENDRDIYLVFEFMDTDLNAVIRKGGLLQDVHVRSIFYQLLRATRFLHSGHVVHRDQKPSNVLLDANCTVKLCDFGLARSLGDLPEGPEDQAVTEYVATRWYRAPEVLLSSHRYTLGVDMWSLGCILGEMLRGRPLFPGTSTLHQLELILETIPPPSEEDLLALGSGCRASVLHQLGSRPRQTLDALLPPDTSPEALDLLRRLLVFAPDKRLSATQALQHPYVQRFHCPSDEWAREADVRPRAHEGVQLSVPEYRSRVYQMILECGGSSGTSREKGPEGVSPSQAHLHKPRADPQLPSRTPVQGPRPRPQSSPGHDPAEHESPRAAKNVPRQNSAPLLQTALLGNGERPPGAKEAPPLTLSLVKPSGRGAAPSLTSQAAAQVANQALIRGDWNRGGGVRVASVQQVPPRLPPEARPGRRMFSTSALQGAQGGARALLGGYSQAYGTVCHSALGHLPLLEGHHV

Aurora kinase B = Aurora kinase B (Homo sapiens, UniProt Q96GD4); assay: Binding affinity to wild-type human partial length AURKB (D25 to A303 residues) expressed in mammalian expression system measured after 1 hr by Kinomescan method; how it was run: as §2
Aurora kinase B, sequence (Q96GD4 whole entry, the tested form may be a part): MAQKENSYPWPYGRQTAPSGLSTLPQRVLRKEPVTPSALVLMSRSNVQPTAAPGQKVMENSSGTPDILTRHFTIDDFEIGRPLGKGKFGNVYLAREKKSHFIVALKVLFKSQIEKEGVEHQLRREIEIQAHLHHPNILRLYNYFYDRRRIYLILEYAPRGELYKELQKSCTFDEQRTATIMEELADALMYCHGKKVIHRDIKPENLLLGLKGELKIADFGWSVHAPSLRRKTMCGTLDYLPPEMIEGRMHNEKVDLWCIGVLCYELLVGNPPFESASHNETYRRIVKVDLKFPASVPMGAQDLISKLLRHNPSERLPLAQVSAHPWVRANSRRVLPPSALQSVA

HCT-116 [21] = assay: Antitumor activity against human HCT116 cells xenografted in BALB/c mouse assessed as reduction in tumor growth at 5 mg/kg, iv administered every 3 days for 24 days measured at 3 days interval during compound dosing; format: functional, organism-based
HCT-116 [22] = assay: Induction of apoptosis in human HCT116 cells assessed as apoptotic cell population at 5 uM measured after 48 hrs by Annexin V-FITC/propidium iodide staining-based flow cytometry (reference value: 5.9%); format: functional
[23] = target: Serine/threonine-protein kinase PLK2 (Homo sapiens, UniProt Q9NYY3); assay: Binding affinity to wild-type human partial length PLK2 (H58 to F354 residues) expressed in mammalian expression system measured after 1 hr by kinomescan method; how it was run: as §2
Serine/threonine-protein kinase PLK2, sequence (Q9NYY3 whole entry, the tested form may be a part): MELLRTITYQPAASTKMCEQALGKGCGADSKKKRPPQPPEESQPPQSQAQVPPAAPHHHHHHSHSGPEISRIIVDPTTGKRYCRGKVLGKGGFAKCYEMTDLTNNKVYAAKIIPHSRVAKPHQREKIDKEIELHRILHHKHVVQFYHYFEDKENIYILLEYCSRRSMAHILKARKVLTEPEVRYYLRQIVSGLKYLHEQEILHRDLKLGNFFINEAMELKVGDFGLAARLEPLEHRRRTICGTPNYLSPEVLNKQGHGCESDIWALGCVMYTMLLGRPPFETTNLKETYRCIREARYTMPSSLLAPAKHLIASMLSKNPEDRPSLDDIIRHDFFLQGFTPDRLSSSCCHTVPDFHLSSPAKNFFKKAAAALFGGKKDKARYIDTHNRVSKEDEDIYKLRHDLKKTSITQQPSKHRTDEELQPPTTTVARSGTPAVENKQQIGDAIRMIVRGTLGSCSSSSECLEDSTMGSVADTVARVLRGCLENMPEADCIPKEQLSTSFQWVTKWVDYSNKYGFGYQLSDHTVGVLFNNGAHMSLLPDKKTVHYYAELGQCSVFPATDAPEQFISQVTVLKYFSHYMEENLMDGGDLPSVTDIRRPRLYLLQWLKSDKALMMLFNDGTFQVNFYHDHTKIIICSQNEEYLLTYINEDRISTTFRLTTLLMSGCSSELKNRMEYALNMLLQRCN

In the case of O=C(Nc1ccc2cc(C(=O)Nc3nccs3)ccc2c1)c1ccc(Cl)c(Cl)c1, the Cmax [1] is reported as 25100 ng/mL, the AUC [2] is reported as 819.495 µg·h/mL and the Activity (HCT-116 [3]) is reported as “Dose-dependent effect”. For the same molecule, the Kd [4] was 8020 nM, the half-life [5] was 16.2 h and the Activity (HCT-116 [6]) was 10.06%. For the same molecule, the Activity [7] was “Non-Toxic”, the AUC [8] was 1260.761 µg·h/mL and the F [9] was 65%. It also gave a survival at 1 mg/kg (HCT-116 [10]) of over 25%, an IC50 (HCT-116 [11]) of 400 nM and an Activity (HCT-116 [12]) of 75%. The inhibition (Homo sapiens) was “Active”, the Activity (HCT-116 [13]) was 7.51% and the Activity (HCT-116 [14]) was “Dose-dependent effect”. It also gave an MSD (HCT-116 [15]) of 37.5 days, an IC50 (MCF7) of 2300 nM and a half-life [16] of 11.8 h. For the same molecule, the IC50 (Calu-6) was 5300 nM, the Activity (HCT-116 [17]) was 91.4% and the Activity (HCT-116 [18]) was 29.66%. For the same molecule, the Kd [19] was 456 nM, the Kd [20] was 5320 nM and the Kd (Aurora kinase B) was 78 nM. The Activity (HCT-116 [21]) was “Active”, the Activity (HCT-116 [22]) was 61.7% and the Kd [23] was 272 nM.
